For series [1], the target named is T1, Bromodomain-containing protein 4 (Homo sapiens, UniProt O60885). Put plainly: Inhibition of BRD4 BD1 (unknown origin) using biotinylated ligand incubated for 60 mins by TR-FRET assay. In general terms: TR-FRET usually uses a lanthanide donor and a delayed reading to cut background.
Series [2] deals with T1, Bromodomain-containing protein 4. In words: Inhibition of BRD4 BD1 in human Raji cells assessed as reduction of MYC RNA expression after 4 hrs by PCR analysis. The series is classed as cell-based.
Series [3] has as its system MV4-11. Put plainly: Antitumor activity against human MV4-11 cells xenografted in BALB/c mouse assessed as slower tumor regrowth after drug therapy removal at 2 mg/kg,iv BIW in presence of at 10 mg/kg,sc BID for 28 days and measured after 28 days. The series is classed as functional, organism-based. As to conditions: time 28.0 day.
In series [4] the test system is MV4-11. In words: Antitumor activity against human MV4-11 cells xenografted in BALB/c mouse assessed as complete tumor growth inhibition at 2 mg/kg,iv BIW in presence of at 10 mg/kg,sc BID for 28 days. The series is classed as functional, organism-based. Conditions: time 28.0 day. In general terms: Xenograft models place foreign cells or tissue in a host animal.
Series [5] can be described thus: Toxicity against BALB/c mouse plasma xenografted with human MV4-11 cells assessed as body weight loss at 2 mg/kg,iv BIW in presence of at 10 mg/kg,sc BID for 28 days. As to conditions: in vivo, 672 h, time 28 day. The class given is organism-based. In a few lines:
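MV-4-11 acute myeloid leukemia mouse xenograft; BET inhibitor given subcutaneously 10 mg/kg twice daily, doxorubicin 2 mg/kg IV twice weekly, alone or combined, for 28 days; body weight change (%) tracked over treatment against vehicle.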

Series [6] concerns MV4-11. In words: Antitumor activity against human MV4-11 cells xenografted in BALB/c mouse assessed as modest tumor growth inhibition at 2 mg/kg,iv BIW for 28 days. The series is classed as functional, organism-based. Conditions: time 28.0 day.
A short description of series [7]: Oral bioavailability in rat at 10 mg/kg. Conditions: in vivo. The class given is ADME, organism-based.
Series [8] is described as follows: Clearance in rat assessed as liver blood flow at 1 mg/kg,iv. The series is classed as ADME, organism-based. As to conditions: in vivo.
Series [9] is described as follows: Intrinsic clearance in human liver microsomes. The class given is ADME, Microsome. Conditions: read-out: CLH. A general note: Liver microsomes are vesicles of endoplasmic reticulum, rich in cytochrome P450 enzymes.
Series [10] is described as follows: Volume of distribution at steady state in rat at 1 mg/kg,iv. Conditions: in vivo, read-out: Vdss. The series is classed as ADME, organism-based.
A short description of series [11]: Half life in rat plasma at 1 mg/kg,iv. The class given is ADME, organism-based.
The nature of series [12]: Unbound AUC in rat at 10 mg/kg,po. As to conditions: in vivo. The series is classed as ADME, organism-based.
A short description of series [13]: Tmax in rat at 10 mg/kg,po. The series is classed as ADME, organism-based. As to conditions: in vivo.
The nature of series [14]: Intrinsic clearance in rat liver microsomes. The class given is ADME, Microsome.
Series [15] in a line: Protein binding in mouse plasma. The class given is ADME, cell-free. Conditions: read-out: PPB (converted).
Series [16] has as its target T1, Bromodomain-containing protein 4. Put plainly: Inhibition of BRD4 BD1 in human MV4-11 cells assessed as reduction of MYC RNA expression after 4 hrs by PCR analysis. The series is classed as cell-based.
Series [17] in a line: Protein binding in rat plasma. The series is classed as ADME, cell-free. As to conditions: read-out: PPB (converted).
Series [18] is described as follows: AUC (0 to infinity) in rat at 10 mg/kg,po. The class given is ADME, organism-based. The arrangement: dose 10 mg/kg, route po. As to conditions: in vivo.
Series [19] in a line: Protein binding in dog plasma. The series is classed as ADME, cell-free, Canis lupus familiaris. Conditions: read-out: PPB (converted).
Series [20] is described as follows: Intrinsic clearance in mouse liver microsomes. The class given is ADME, Microsome. As to conditions: read-out: CLH.
A short description of series [21]: Intrinsic clearance in dog liver microsomes. The series is classed as ADME, Canis lupus familiaris, Microsome. As to conditions: read-out: CLH.
Series [22] in a line: Total clearance in rat at 1 mg/kg,iv. The class given is ADME, organism-based. Conditions: in vivo.
The nature of series [23]: Cmax in rat at 10 mg/kg,po. The series is classed as ADME, organism-based. The arrangement: dose 10 mg/kg, route po. Conditions: in vivo.
The nature of series [24]: Protein binding in human plasma. The class given is ADME, cell-free. Conditions: read-out: PPB (converted).
Series [25] in a line: Unbound clearance in rat at 1 mg/kg,iv. Conditions: in vivo. The series is classed as ADME, organism-based.
Series [26] has as its target T1, Bromodomain-containing protein 4. In words: Displacement of biotinylated JQ1 from BRD4 BD1 (unknown origin) incubated for 20 mins by AlphaLISA assay.

The source made the active and inactive calls.

Here are results for four compounds from ChEMBL document CHEMBL5252513, “Identification of a Benzoisoxazoloazepine Inhibitor (CPI-0610) of the Bromodomain and Extra-Terminal (BET) Family as a Candidate for Human Clinical Trials” (J Med Chem, 2016).

For orientation: IC50 means the concentration that gives 50% inhibition. High values mean lower potency, low ones higher potency. As usually defined, the EC50 is the midpoint of the concentration-response curve. The compound `Cc1noc2c1-c1ccnc(N)c1C(c1ccc(Cl)cc1)=NC2` gave an IC50 in series [1] of 90 nM. Further, the EC50 in [2] was 720 nM.
On to `COc1cccc2c1C(=O)c1c(O)c3c(c(O)c1C2=O)C[C@@](O)(C(=O)CO)C[C@@H]3O[C@H]1C[C@H](N)[C@H](O)[C@H](C)O1` [DOXORUBICIN], for which the result in the series on MV4-11 [3], with MV4-11 [4] and in the series on MV4-11 [6] was Active. The Activity result in series [5] is “Non-Toxic”.
Usually bioavailability stands for dose-corrected exposure relative to a reference, in per cent. Higher therefore signals much systemic uptake. Usually half-life stands for the time needed for the level to fall by half in the phase considered. Higher therefore signals slow loss. The Tmax is the time at which the peak concentration occurs. Usually AUC(0-inf) stands for the area under the concentration-time curve extrapolated to infinity. In general, clearance refers to the volume of plasma or blood freed of the substance per unit of time. One may read the Cmax as the highest concentration seen after dosing. `COCCNC(=O)C[C@@H]1N=C(c2ccc(Cl)cc2)c2ccccc2-c2c(C)noc21` yielded a bioavailability in [7] of 11%. In series [8], the QH is listed as 66%. The predicted hepatic clearance was 19 mL/min/kg in series [9], 82 mL/min/kg in series [20] and 30 mL/min/kg in series [21]. In [1], this compound registered an IC50 of 56 nM. Also, in series [10], the Vd came out at 1.8 L/kg. In series [11], this compound showed a half-life of 72 min. Moreover, the fAUC in series [12] worked out at 0.084 µM·h. For the same compound, the Tmax in [13] stood at 40.2 min. The predicted hepatic clearance (CLH) in [14] is 45 mL/min/kg. Further, the fraction unbound in series [15] was 0.01; in [17] it was 0.07; in series [19], 0.03; in [24] it was under 0.01. Moreover, the half-maximal effective concentration (EC50) in [16] is 270 nM. This compound gave an AUC(0-inf) in series [18] of 1.2 µM·h. Also, the clearance in [22] is 36.7 mL/min/kg. For the same compound, in [23], the Cmax was 380 nM. In addition, the CL free in series [25] is 517 mL/min/kg.
`Cc1noc2c1-c1ccccc1C(c1ccc(Cl)cc1)=N[C@H]2CC(=O)OC(C)(C)C` came in with an IC50 in [26] of 580 nM.
